High-throughput results (PubChem BioAssay)
Most compounds without a hit are left out; they make up all but 5.5% or so of the library.
HePTP inhibitor = inhibitors of human HePTP phosphatase | P35236 | recombinant HePTP phosphatase activity, OD absorbance | inhibition, % at 20 µM | actives 0.64% (n = 110,000) | AID 521; in the data active = inhibition above about 50%
Target sequence (P35236 whole entry, looked up): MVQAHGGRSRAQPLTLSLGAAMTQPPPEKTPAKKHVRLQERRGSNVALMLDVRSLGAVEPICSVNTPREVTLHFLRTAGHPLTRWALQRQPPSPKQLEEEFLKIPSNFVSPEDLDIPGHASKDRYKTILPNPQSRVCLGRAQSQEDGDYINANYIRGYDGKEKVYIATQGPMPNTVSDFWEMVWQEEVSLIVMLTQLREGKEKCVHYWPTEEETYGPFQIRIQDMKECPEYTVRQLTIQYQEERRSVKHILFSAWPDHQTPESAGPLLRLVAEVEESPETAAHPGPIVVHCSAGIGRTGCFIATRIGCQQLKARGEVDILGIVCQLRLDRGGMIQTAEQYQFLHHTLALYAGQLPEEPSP
PostGolgi ctrl = growth of the yeast control strain, post-Golgi counter-screen. efflux-deficient yeast background strain, growth absorbance A615, 16 h. inhibition, % at 10 µM. AID 738. actives 5% (n = 98,000)
PostGolgi yeast = growth inhibition of a yeast mutant, post-Golgi transport screen | post-Golgi transport phenotypic cell assay | inhibition, % at 10 µM | actives 0.9% (n = 98,000) | AID 739;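 also: yeast cells grown in 1536-well plates; yeast grown about 18 h at 30C before absorbance read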
E coli WT exp = growth inhibitors of E. coli BW25113 wild type; OD600 absorbance; growth inhibition, % at 100 µM; actives 0.15% (n = 98,000);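 active = growth inhibition above about 50% at one test dose, limit read from the data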;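 also: growth measured after 20 h incubation at 37 °C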
Ecoli tolC = E. coli tolC mutant growth inhibition; actives 2.2% (n = 65,000); E. coli BW25113 tolC mutant growth, OD615; growth inhibition, % at 10 µM (by protocol);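 active = growth inhibition at or above a cutoff equal to the mean over every tested compound plus 3 SD, cut at about 60% in these data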;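 also: growth measured after 20 h incubation at 37 °C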
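Test system: E. coli BW25113 ΔtolC::kan bacteria; incubation: 37 °C, 20 h exposure; medium: LB broth supplemented with 50 µg/mL kanamycin; read-out basis: percent growth inhibition; signal: A615 absorbance measurement; compound: 10 µM final, single dose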
PLAP act = activates human placental alkaline phosphatase; AID 696; P05187; activation fold at 20 µM; actives 1.2% (n = 96,000); purified PLAP enzyme, luminescent substrate read-out; stronger effect = higher value; in the data active = activation fold above about 2
Numbers stand for hits. Rule as the data show it, unless noted: active = inhibition above about 30%; inactive = the rest.

O=C1C2C(c3ccccc3)C=CC(c3ccccc3)C2C(=O)N1c1cccnc1 (stereo unspecified) was read as HePTP inhibitor inactive.
Screening Cc1cccc2cc(CN(Cc3nnnn3Cc3ccco3)C3CCCC3)c3nnnn3c12 returned HePTP inhibitor inactive, PostGolgi ctrl 42.6, PostGolgi yeast inactive, E coli WT exp inactive, Ecoli tolC inactive and PLAP act inactive.
Cc1cc(NC(=O)COC(=O)[C@H](C)NC(=O)c2ccccc2)no1 was read as PostGolgi ctrl inactive, PostGolgi yeast inactive, E coli WT exp inactive and PLAP act inactive.
`c1coc(CNc2nc3ccccc3n2CCN2CCOCC2)c1` gave HePTP inhibitor inactive, PostGolgi ctrl inactive, PostGolgi yeast inactive, E coli WT exp inactive, Ecoli tolC inactive and PLAP act inactive.
For COc1ccc(CC(=O)N2CCC(Cc3ccccc3)CC2)cc1OC the results were HePTP inhibitor inactive.
For c1ccc(Cc2nnc3sc(-c4ccccn4)nn23)cc1 the results were PostGolgi ctrl inactive, PostGolgi yeast inactive, E coli WT exp inactive, Ecoli tolC inactive and PLAP act inactive.
Screening COc1ccc(CCNc2nc(N3CCCCC3)nc(N3CCCCC3)n2)cc1OC returned HePTP inhibitor inactive, PostGolgi ctrl 32, PostGolgi yeast inactive, E coli WT exp inactive, Ecoli tolC inactive and PLAP act inactive.
`O=C(c1ccco1)N(Cc1ccc([N+](=O)[O-])cc1)c1ccc(Cl)cc1` gave PostGolgi ctrl 40, PostGolgi yeast inactive, E coli WT exp inactive and PLAP act inactive.
`COC(=O)NCC12CC3CC(C1)CC(CNC(=O)OC)(C3)C2` gave HePTP inhibitor inactive, PostGolgi ctrl 33, PostGolgi yeast inactive, E coli WT exp inactive, Ecoli tolC inactive and PLAP act inactive.
Screening Cc1cccc(-c2cc3nc4c(c(N5CCCC(O)C5)n3n2)CCC4)c1 (stereo unspecified) returned HePTP inhibitor inactive, PostGolgi ctrl 79, PostGolgi yeast inactive, E coli WT exp inactive, Ecoli tolC inactive and PLAP act inactive.
CCC1=NN2C(=N)/C(=C/c3ccc(OC)c(OC)c3)C(=O)N=C2S1 was read as HePTP inhibitor inactive.
Screening c1ccc(-c2cccc(-c3ccccn3)n2)nc1 returned HePTP inhibitor inactive, PostGolgi ctrl inactive, PostGolgi yeast inactive, E coli WT exp 68, Ecoli tolC 73 and PLAP act inactive.
O=C(N/N=C/c1ccc(I)o1)c1ccncc1 was read as HePTP inhibitor inactive.
Screening Cc1cc(C)n(-c2nc3c(c(=O)[nH]c(=O)n3C)n2CCc2ccccc2)n1 returned HePTP inhibitor inactive, PostGolgi ctrl 55.9, PostGolgi yeast inactive, E coli WT exp inactive, Ecoli tolC inactive and PLAP act inactive.
Cc1ccc(N/C(N)=N\c2nc(C)cc(C)n2)c(C)c1 was read as HePTP inhibitor inactive.
Screening CNC(=O)c1sccc1SCc1c(Cl)cccc1Cl returned PostGolgi ctrl 46, PostGolgi yeast inactive, E coli WT exp inactive and PLAP act inactive.
For COc1ccccc1-c1c(C)nn2c(N3CCC4(CC3)OCCO4)cc(C)nc12 the results were HePTP inhibitor inactive, PostGolgi ctrl 97.6, PostGolgi yeast inactive, E coli WT exp inactive, Ecoli tolC inactive and PLAP act inactive.
CC1(C)CC(NC(=O)c2ccco2)CC(C)(CNC(=O)c2ccco2)C1 (stereo unspecified) was read as HePTP inhibitor inactive.
For COc1ccc(NC(=O)Nc2ccc(Cl)c(Cl)c2)cc1OC the results were HePTP inhibitor inactive.
For O=C(Nc1ccccc1N1CCCC1)c1cc2ccccc2o1 the results were HePTP inhibitor inactive, PostGolgi ctrl 39.2, PostGolgi yeast inactive, E coli WT exp inactive, Ecoli tolC inactive and PLAP act inactive.
For Cc1ccc(-c2cc(-c3cc(Cl)ccc3O)[nH]n2)cc1 the results were HePTP inhibitor inactive.
Cc1cccn2c(NC(=O)c3ccc(Br)cc3)c(-c3ccccc3)nc12 was read as HePTP inhibitor inactive.
For CCCCOc1ccc(NC(=O)c2cncc(Br)c2)cc1 the results were HePTP inhibitor inactive.
`OCc1nc2ccccc2n1C/C=C/c1ccccc1` gave HePTP inhibitor inactive, PostGolgi ctrl inactive, PostGolgi yeast inactive, E coli WT exp inactive, Ecoli tolC inactive and PLAP act 2.
For CC(=O)Oc1ccc(NC(=O)CSc2ccccc2)cc1 the results were HePTP inhibitor inactive, PostGolgi ctrl 37.2, PostGolgi yeast inactive, E coli WT exp inactive, Ecoli tolC inactive and PLAP act inactive.
Screening O=[N+]([O-])c1ccc2nc(-c3ccccc3)n(OCc3ccc(Cl)cc3)c2c1 returned PostGolgi ctrl inactive, PostGolgi yeast inactive, E coli WT exp inactive and PLAP act inactive.
`COC(=O)c1c(NC(=O)c2c(-c3ccccc3Cl)noc2C)sc2c1CCC2` gave PostGolgi ctrl 33.5, PostGolgi yeast inactive, E coli WT exp inactive and PLAP act inactive.
Cc1cccc(C)c1NC(=O)CSc1nnc(-c2ccco2)n1-c1ccccc1 was read as HePTP inhibitor inactive.
Cc1ccc(-c2nc(N/N=C/c3ccccc3)c3ccccc3n2)cc1 was read as HePTP inhibitor inactive.
For O=C(Nc1ccccc1F)c1ccccc1F the results were HePTP inhibitor inactive.
Screening Cc1ccc(O)c(N=CC2=C(O)c3ccccc3C2=O)c1 returned HePTP inhibitor inactive, PostGolgi ctrl 32, PostGolgi yeast inactive, E coli WT exp inactive, Ecoli tolC inactive and PLAP act inactive.
Screening Cc1nc(NS(=O)(=O)c2ccccc2C)c2c3c(sc2n1)CCC3 returned PostGolgi ctrl 46.8, PostGolgi yeast inactive, E coli WT exp inactive and PLAP act inactive.
Fc1ccc(Cc2cnc(Nc3ccccc3)s2)cc1 was read as HePTP inhibitor inactive.
Screening CCc1ccc(NC(=O)c2cccnc2)cc1 returned HePTP inhibitor inactive, PostGolgi ctrl inactive, PostGolgi yeast inactive, E coli WT exp inactive, Ecoli tolC inactive and PLAP act inactive.
For CCN(CC)c1nc(SCC(=O)O)nc(N(CC)CC)n1 the results were HePTP inhibitor inactive, PostGolgi ctrl 40.3, PostGolgi yeast inactive, E coli WT exp inactive, Ecoli tolC inactive and PLAP act inactive.
For CCCOC(=O)c1ccc(Oc2c(-c3ccc(O)cc3O)n[nH]c2C)cc1 the results were HePTP inhibitor inactive, PostGolgi ctrl 38, PostGolgi yeast inactive, E coli WT exp inactive, Ecoli tolC 100 and PLAP act inactive.
Screening CCOC(=O)C1CCN(C(=O)Nc2ccc(Cl)c(Cl)c2)CC1 returned HePTP inhibitor inactive.
For COCCn1c(=O)[nH]c2cc(C(=O)NCCc3ccc(OC)c(OC)c3)ccc2c1=O the results were HePTP inhibitor inactive, PostGolgi ctrl 34.0, PostGolgi yeast inactive, E coli WT exp inactive, Ecoli tolC inactive and PLAP act inactive.
CCOC(=O)c1c(NC(=O)c2ccc(C)c([N+](=O)[O-])c2)sc(C(=O)Nc2ccccc2C(F)(F)F)c1C was read as HePTP inhibitor inactive.
`COc1ccc(NC(=O)CSc2nnc(-c3ccccc3Cl)n2Cc2ccco2)c(OC)c1` gave HePTP inhibitor inactive, PostGolgi ctrl inactive, PostGolgi yeast inactive, E coli WT exp inactive, Ecoli tolC inactive and PLAP act inactive.
For O=c1oc2cc(OCc3ccc(Cl)cc3)ccc2c2c1CCCC2 the results were HePTP inhibitor inactive.
O=C(NCc1ccco1)c1nnc(Cc2ccc(F)cc2)o1 was read as HePTP inhibitor inactive, PostGolgi ctrl inactive, PostGolgi yeast inactive, E coli WT exp inactive and Ecoli tolC inactive.
